This is an account of results in ChEMBL document CHEMBL1127304, “The discovery of novel, structurally diverse protein kinase C agonists through computer 3D-database pharmacophore search. Molecular modeling studies” (J Med Chem, 1994).

One assay has as its target T1, Protein kinase C alpha type (Homo sapiens, UniProt P17252). The assay is described as follows: (§1) Binding affinity with protein kinase C (PK-C) alpha bound to labeled [20-3H]-PDBU at a conc of 30 ug/mL. The gist of the method: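 Competitive displacement of [20-³H]phorbol 12,13-dibutyrate bound to PK-C α, with each ligand at a single concentration of 30 μg/mL in media. The read-out is percent inhibition of bound [³H]PDBU.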
The compound `CC(=O)C(C(=O)CCSCCO)C(SCCO)c1ccc(Cl)c(Cl)c1` (stereo unspecified) returned an inhibition of 30%.

The compound `COc1cccc2c1C(=O)c1c(O)c3c(c(O)c1C2=O)C[C@@](O)(/C(CO)=N/NC(=O)c1ccc(Cl)c(Cl)c1)C[C@@H]3OC1CC(N)C(O)C(C)O1` (stereo partly specified) returned an inhibition of 30%.

In turn, `O=C1c2cccc(O)c2C(=O)c2c(OCCN(CCO)Cc3ccccc3)ccc(O)c21` came in with an inhibition of 34%.

`O=C1c2c(NCCCNCCO)cccc2C(=O)c2c(NCCCNCCO)ccc(O)c21` displayed an inhibition of 30%.

For `O=C1c2cccc(O)c2C(=O)c2c(OCCN(CCO)Cc3ccccc3)cccc21`, the inhibition amounted to 25%.

As for `CC(=O)O[C@@H]1CC2C(C)(C)C(=O)C=CC2(C)C2CCC3(C)C(=CCC3C(CO)CCC(O)C(=O)C(C)(C)O)C21` (stereo partly specified), the inhibition is 27%.

The target in a further assay is T1, Protein kinase C alpha type. The assay is described as §1.
In turn, `O=C1c2ccccc2C(=O)c2c(Nc3cccc(S(=O)(=O)N(CCO)CCO)c3)ccc(O)c21` displayed a Ki of 26.6 µM. This lies in the double-digit micromolar range.

`O=C(OCC(O)C(OC(=O)c1ccccc1)C(CO)OC(=O)c1ccccc1)c1ccccc1` (stereo unspecified) showed a Ki of 12.9 µM.

In the case of `CC(=O)OC[C@@]1(C)C(OC(C)=O)CC[C@]2(C)[C@H](CC(OC(C)=O)C3=CCOC3=O)[C@](C)(CO)CC[C@H]21` (stereo partly specified), the affinity corresponds to a Ki of 37.7 µM.

`C[C@]12C/C(=C/N(CCO)CCO)C(=O)C[C@@H]1CC[C@@H]1[C@@H]2CC[C@]2(C)[C@@H](O)CC[C@@H]12` gave a Ki of 16.1 µM. This Ki lies about 2.3-fold lower than the previous one.

With `O=C1c2ccccc2C(=O)c2c(Nc3ccc(S(=O)(=O)N(CCO)CCO)cc3)ccc(O)c21`, the affinity, expressed as Ki, was 7.8 µM.

As usually defined, the inhibition is how much of the control response was suppressed. A lower inhibition goes with a weak effect. What is called Ki is the equilibrium dissociation constant of an inhibitor or competing ligand from its target. The low end stands for higher affinity, the high end for lower affinity.
